Laboratory results taken from ChEMBL document CHEMBL4004814, “In Vitro and in Vivo Evaluation of Fully Substituted (5-(3-Ethoxy-3-oxopropynyl)-4-(ethoxycarbonyl)-1,2,3-triazolyl-glycosides as Original Nucleoside Analogues to Circumvent Resistance in Myeloid Malignancies” (J Med Chem, 2017).
Calls of active or inactive are those of the source. The rule behind the calls is not given here.

Key:
Assay type in all cases: functional, cell-based
[1] = system: K562; test: Antileukemic activity against human K562 cells after 48 hrs by XTT assay; details: K562, 48 h
How it was run: (§1)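 XTT read-out of mitochondrial metabolism after 48 h incubation with compound (up to 10 µM in first screen). XTT reagent added to cells, formazan absorbance read at 490 nm. Each assay run in quadruplicate. IC50 derived; standard deviation reported. Resistant K562 line obtained by chronic imatinib exposure for 6 months.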

[2] = Antiproliferative activity against human SKM1-R cells after 48 hrs by DAPI-staining-based flow cytometric method
How it was run: (§2)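 Flow cytometry of DAPI incorporation after 48 h incubation with compound; DL50 derived. SKM1 grown in RPMI with 10% FCS at 37°C, 5% CO2, with penicillin/streptomycin.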

[3] = Antiproliferative activity against human SKM1-S cells after 48 hrs by XTT assay; how it was run: as §1
[4] = system: SKM1-R; test: Induction of apoptosis in human SKM1-R cells assessed as caspase 3 cleavage at 10 uM by Western blot method
[5] = system: SKM1-S; test: Induction of apoptosis in human SKM1-S cells assessed as caspase 3 cleavage at 1 uM by Western blot method
[6] = Antiproliferative activity against human SKM1-R cells after 48 hrs by XTT assay
[7] = Antiproliferative activity against human SKM1-S cells after 48 hrs by DAPI-staining-based flow cytometric method; how it was run: as §2

| SMILES | IC50 [1] | other results |
| --- | --- | --- |
| CCOC(=O)C#Cc1c(C(=O)OCC)nnn1[C@@H]1O[C@H](COC)[C@@H](OC)[C@H]1OC | 800 nM |  |
| Nc1ncn([C@@H]2O[C@H](CO)[C@@H](O)[C@H]2O)c(=O)n1 [AZACITIDINE] |  | EC50 [2]: > 10000 nM; IC50 [3]: 500 nM; Activity [4]: inactive; Activity [5]: Active; IC50 [6]: > 10000 nM; EC50 [7]: 510 nM |
| CC(=O)OC[C@H]1O[C@@H](n2nnc(C(=O)OC(C)(C)C)c2C#CC(=O)OC(C)(C)C)[C@H](OC(C)=O)[C@@H]1OC(C)=O | 2500 nM |  |
| CCCCCCCC#Cc1c(C(=O)OCC)nnn1[C@@H]1O[C@H](CO)[C@H]2OC(C)(C)O[C@H]21 | > 10000 nM |  |
| CCOC(=O)C#Cc1c(C(=O)OCC)nnn1[C@@H]1O[C@H](CO)[C@H]2O[C@@](C)(c3ccccc3)O[C@H]21 | 500 nM |  |
| CCOC(=O)C#Cc1c(C(=O)OCC)nnn1[C@@H]1O[C@H](COC)[C@H]2OC(C)(C)O[C@H]21 | 550 nM |  |
| CCOC(=O)c1nnn([C@@H]2O[C@H](CO)[C@H]3OC(C)(C)O[C@H]32)c1C#Cc1ccc(F)cc1 | > 10000 nM |  |
| CCOC(=O)c1nnn([C@@H]2O[C@H](COC(C)=O)[C@@H](OC(C)=O)[C@H]2OC(C)=O)c1C(=O)c1ccco1 | > 10000 nM |  |
| CCOC(=O)C#Cc1c(C(=O)OCC)nnn1[C@@H]1O[C@H](COC(C)=O)[C@H]2OC(C)(C)O[C@H]21 | 500 nM |  |
| CCOC(=O)c1nnn([C@@H]2O[C@H](COC(C)=O)[C@@H](OC(C)=O)[C@H]2OC(C)=O)c1C(=O)c1cccs1 | > 10000 nM |  |
| COC(=O)C#Cc1c(C(=O)OC)nnn1[C@@H]1O[C@H](COC(C)=O)[C@H]2OC(C)(C)O[C@H]21 | 150 nM |  |
| CCOC(=O)c1nnn([C@@H]2O[C@H](COC(C)=O)[C@@H](OC(C)=O)[C@H]2OC(C)=O)c1-c1cccs1 | > 10000 nM |  |
| CCOC(=O)C#Cc1c(C(=O)OCC)nnn1[C@H]1C[C@H](OC(C)=O)[C@@H](COC(C)=O)O1 | 200 nM |  |
| CCOC(=O)C#Cc1c(C(=O)OCC)nnn1[C@@H]1O[C@H](COC(C)=O)[C@H](OC(C)=O)[C@H]1OC(C)=O | 200 nM |  |
| CCOC(=O)C#Cc1c(C(=O)OCC)nnn1[C@@H]1O[C@H](COC(C)=O)[C@@H](OC(C)=O)[C@H]1OC(C)=O | 700 nM |  |
| COC(=O)C#Cc1c(C(=O)OC)nnn1[C@@H]1O[C@H](CO)[C@H]2OC(C)(C)O[C@H]21 | 1450 nM |  |
| NC(=O)c1ncn([C@@H]2O[C@H](CO)[C@@H](O)[C@H]2O)c1N [ACADESINE] | 800000 nM |  |
| CC(C)(C)OC(=O)C#Cc1c(C(=O)OC(C)(C)C)nnn1[C@@H]1O[C@H](CO)[C@H]2OC(C)(C)O[C@H]21 | 1150 nM |  |
| CCOC(=O)C#Cc1c(C(=O)OCC)nnn1[C@H]1O[C@@H](COC(C)=O)[C@H](OC(C)=O)[C@@H]1OC(C)=O | 200 nM |  |
| CCOC(=O)c1nnn([C@@H]2O[C@H](COC(C)=O)[C@@H](OC(C)=O)[C@H]2OC(C)=O)c1C(=O)c1ccc(C)cc1 | > 10000 nM |  |
| COC(=O)c1nnn([C@@H]2O[C@H](CO)[C@H]3OC(C)(C)O[C@H]32)c1I | > 10000 nM |  |
| CCOC(=O)c1nnn([C@@H]2O[C@H](COC(C)=O)[C@@H](OC(C)=O)[C@H]2OC(C)=O)c1I | > 10000 nM |  |
| CCOC(=O)c1nnn([C@@H]2O[C@H](CO)[C@H]3OC(C)(C)O[C@H]32)c1I | > 10000 nM |  |
| CCCC1(CCC)O[C@@H]2[C@H](O1)[C@@H](CO)O[C@H]2n1nnc(C(=O)OCC)c1C#CC(=O)OCC | 150 nM |  |
